This passage reports IC50 results from ChEMBL document CHEMBL1155938, “Design, synthesis and biological evaluation of new tryptamine and tetrahydro-beta-carboline-based selective inhibitors of CDK4” (Bioorg Med Chem, 2008).

The target of assay [1] is Cyclin-dependent kinase 2 (Homo sapiens, UniProt P24941). Kind of assay: Inhibition of human CDK2/GST-cyclin A expressed in Sf9 cells assessed as histone phosphorylation. The gist of the method: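 Sf-9 co-expressed CDK2 with GST-cyclin A, purified on glutathione-agarose and dialysed. Histone H1 was the substrate, in 40 mM Tris pH 7.5, 20 mM MgCl₂, 0.1 mg/mL BSA with phosphatase/protease inhibitors and DTT. Compounds came from 10 mM DMSO stock, serially diluted. 200 ng enzyme was incubated 30 min at 30 °C. ATP depletion was read by Kinase-Glo luminescence, and IC50 derived.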

The target of assay [2] is Cyclin-dependent kinase 4/cyclin D1 (Homo sapiens, UniProt P11802). Kind of assay: Inhibition of human CDK4/GST-cyclin D1 expressed in Sf9 cells assessed as retinoblastoma GST-RB152 phosphorylation. The gist of the method:
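CDK4 with GST-cyclin D1 was co-expressed in Sf-9, purified on glutathione-agarose and dialysed. The substrate was GST-RB152, expressed in E. coli BL21(DE3)pLysS (4 mM IPTG, 4 h, 37 °C). The buffer was 40 mM Tris pH 7.5, 20 mM MgCl₂, 0.1 mg/mL BSA plus inhibitors and DTT. 200 ng enzyme ran 30 min at 30 °C. Kinase-Glo luminescence (ATP depletion) gave IC50.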

pIC50: −log10 of the molar value.

In general, pIC50 refers to the negative decadic logarithm of the IC50, by convention in mol/L.

Cyclin-dependent kinase 4/cyclin D1, sequence (P11802 whole entry): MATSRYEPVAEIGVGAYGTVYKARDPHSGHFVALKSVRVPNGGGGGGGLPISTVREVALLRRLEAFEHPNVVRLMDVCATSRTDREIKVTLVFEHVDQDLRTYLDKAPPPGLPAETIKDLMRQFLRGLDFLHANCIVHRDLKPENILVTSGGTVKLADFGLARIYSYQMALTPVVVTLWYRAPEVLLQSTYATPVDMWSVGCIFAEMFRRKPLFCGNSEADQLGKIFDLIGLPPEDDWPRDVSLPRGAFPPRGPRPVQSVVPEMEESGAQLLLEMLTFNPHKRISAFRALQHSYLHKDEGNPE
Cyclin-dependent kinase 4/cyclin D1, sequence (P24385 whole entry, further chain): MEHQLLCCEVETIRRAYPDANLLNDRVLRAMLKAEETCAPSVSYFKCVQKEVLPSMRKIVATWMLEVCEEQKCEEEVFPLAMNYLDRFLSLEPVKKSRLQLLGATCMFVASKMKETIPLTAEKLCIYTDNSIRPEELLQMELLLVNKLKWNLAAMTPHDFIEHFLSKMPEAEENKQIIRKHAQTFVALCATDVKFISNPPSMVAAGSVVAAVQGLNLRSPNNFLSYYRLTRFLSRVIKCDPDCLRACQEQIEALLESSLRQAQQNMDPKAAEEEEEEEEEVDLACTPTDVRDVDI

For `O=C(c1cccc(-c2cccc(F)c2)c1)N1CCc2c([nH]c3ccccc23)C1`, the pIC50 in assay [1] was 3.21; in assay [2], 4.57. Turning to `O=C(c1ccc(-c2ccccc2F)cc1)N1CCc2c([nH]c3ccccc23)C1`, the pIC50 was 3.51 in assay [1] and 4.77 in assay [2]. In the same order, the values of `CN(CCc1c[nH]c2ccccc12)C(=O)c1ccc(-c2ccc(C(C)(C)C)cc2)cc1` are 3.13 and 4.95. Take `O=C(c1ccccc1-c1ccncc1)N1CCc2c([nH]c3ccccc23)C1`: the pIC50 in assay [1] is 3.45; in assay [2], 4.41.

As to `O=C(NCCc1c[nH]c2ccccc12)c1ccccc1-c1cccc(F)c1`, the values for the pIC50 in assay [1] and in assay [2] were 3.38 and 4.70, respectively. Consider `COc1cccc(-c2cccc(C(=O)N3CCc4c([nH]c5ccccc45)C3)c2)c1`, for which the pIC50 is 3.44 in assay [1] and 4.48 in assay [2]. On to `O=C1c2ccccc2-[n+]2ccc3c([nH]c4ccccc43)c21` [FASCAPLYSIN CHLORIDE], for which the pIC50 in assay [1] is 3.30; in assay [2] it was 6.26. For `Cc1ccc(-c2ccc(C(=O)NCCc3c[nH]c4ccccc34)cc2)cc1`, the pIC50 is 3.09 in assay [1] and 4.74 in assay [2]. As to `Cc1cccc(-c2ccccc2C(=O)N2CCc3c([nH]c4ccccc34)C2)c1`, the negative-log IC50 (pIC50) in assay [1] was 3.41; in assay [2] it was 4.59. Regarding `COc1ccc(-c2ccc(C(=O)NCCc3c[nH]c4ccccc34)cc2)cc1`, the figures for the pIC50 in assay [1] and in assay [2] were 2.96 and 4.32, respectively.

Regarding `Cc1cccc(-c2ccc(C(=O)N3CCc4c([nH]c5ccccc45)C3)cc2)c1`, the pIC50 in assay [1] is 3.39; in assay [2] it was 4.60. With `O=C(c1ccc(-c2ccc(F)cc2)cc1)N1CCc2c([nH]c3ccccc23)C1`, the pIC50 was 3.36 in assay [1] and 4.92 in assay [2].

Take `CN(CCc1c[nH]c2ccccc12)C(=O)c1ccc(-c2ccc(-c3ccccc3)cc2)cc1`: the figures for the negative-log IC50 (pIC50) in assay [1] and in assay [2] were 4.04 and 4.46, respectively. For `O=C(c1ccccc1-c1cccnc1)N1CCc2c([nH]c3ccccc23)C1`, the pIC50 was 3.51 in assay [1] and 4.44 in assay [2]. For the molecule `CC(C)(C)c1ccc(-c2ccccc2C(=O)NCCc2c[nH]c3ccccc23)cc1`, the pIC50 is 3.58 in assay [1] and 4.42 in assay [2]. As for `O=C(NCCc1c[nH]c2ccccc12)c1ccccc1-c1ccc(F)cc1`, the pIC50 is 2.92 in assay [1] and 4.42 in assay [2]. With `Cc1ccc(-c2ccc(C(=O)N3CCc4c([nH]c5ccccc45)C3)cc2)cc1`, the pIC50 in assay [1] was 3.13; in assay [2] it was 5.05. As for `O=C(NCCc1c[nH]c2ccccc12)c1ccc(-c2ccccc2)cc1`, the figures for the pIC50 in assay [1] and in assay [2] were 3.07 and 4.80, respectively. For the molecule `O=C(c1cccc(-c2ccc(F)cc2)c1)N1CCc2c([nH]c3ccccc23)C1`, the figures for the negative-log IC50 (pIC50) in assay [1] and in assay [2] were 3.50 and 4.60, respectively. On the same counts, the results for `COc1ccccc1-c1ccc(C(=O)N2CCc3c([nH]c4ccccc34)C2)cc1` are 3.49 and 4.66. As to `O=C(c1ccccc1-c1ccc(F)cc1)N1CCc2c([nH]c3ccccc23)C1`, the pIC50 in assay [1] is 3.45; in assay [2], 4.64. Consider `O=C(NCCc1c[nH]c2ccccc12)c1ccc(-c2ccc(F)cc2)cc1`, for which the values for the pIC50 in assay [1] and in assay [2] were 3.12 and 4.82, respectively.

Consider `O=C(NCCc1c[nH]c2ccccc12)c1cccc(-c2ccccc2)c1`, for which the pIC50 in assay [1] is 3.00; in assay [2], 4.07. In the same order, the values of `O=C(c1ccccc1-c1cccc(F)c1)N1CCc2c([nH]c3ccccc23)C1` are 3.32 and 4.46.

Regarding `Cc1ccccc1-c1ccc(C(=O)N2CCc3c([nH]c4ccccc34)C2)cc1`, the pIC50 in assay [1] was 3.47; in assay [2], 4.49. In the case of `CC(C)(C)c1ccc(-c2ccc(C(=O)NCCc3c[nH]c4ccccc34)cc2)cc1`, the figures for the pIC50 in assay [1] and in assay [2] were 3.10 and 5.04, respectively. On to `COc1cccc(-c2ccccc2C(=O)NCCc2c[nH]c3ccccc23)c1`, for which the values for the pIC50 in assay [1] and in assay [2] were 3.03 and 4.28, respectively. In the same order, the values of `COc1ccccc1-c1ccccc1C(=O)NCCc1c[nH]c2ccccc12` are 3.43 and 4.59. As to `Cc1cccc(-c2ccccc2C(=O)NCCc2c[nH]c3ccccc23)c1`, the pIC50 is 3.39 in assay [1] and 4.82 in assay [2]. As for `O=C(NCCc1c[nH]c2ccccc12)c1cccc(-c2cccnc2)c1`, the pIC50 in assay [1] was 3.82; in assay [2] it was 4.52. On the same counts, the results for `Cc1cccc(-c2cccc(C(=O)N3CCc4c([nH]c5ccccc45)C3)c2)c1` are 3.33 and 4.96.

For `Cc1ccc(-c2cccc(C(=O)N3CCc4c([nH]c5ccccc45)C3)c2)cc1`, the pIC50 in assay [1] was 3.33; in assay [2], 4.62. On the same counts, the results for `COc1ccc(-c2ccccc2C(=O)NCCc2c[nH]c3ccccc23)cc1` are 3.04 and 4.10. Consider `Cc1ccccc1-c1cccc(C(=O)N2CCc3c([nH]c4ccccc34)C2)c1`, for which the pIC50 in assay [1] was 3.18; in assay [2], 4.12. In the same order, the values of `O=C(c1ccccc1-c1ccccc1F)N1CCc2c([nH]c3ccccc23)C1` are 3.36 and 4.72. Consider `COc1ccc(-c2ccc(C(=O)N(C)CCc3c[nH]c4ccccc34)cc2)cc1`, for which the pIC50 is 3.54 in assay [1] and 4.31 in assay [2]. As to `CN(CCc1c[nH]c2ccccc12)C(=O)c1ccc(-c2ccccc2)cc1`, the pIC50 in assay [2] was 5.22. For the molecule `Cc1ccc(-c2ccc(C(=O)N(C)CCc3c[nH]c4ccccc34)cc2)cc1`, the pIC50 in assay [1] is 4.15; in assay [2], 4.62. As for `O=C(c1ccc(-c2cccc(F)c2)cc1)N1CCc2c([nH]c3ccccc23)C1`, the pIC50 in assay [1] was 3.53; in assay [2], 4.68.

Turning to `COc1ccccc1-c1cccc(C(=O)N2CCc3c([nH]c4ccccc34)C2)c1`, the values for the pIC50 in assay [1] and in assay [2] were 2.96 and 4.10, respectively. Take `COc1cccc(-c2ccc(C(=O)N3CCc4c([nH]c5ccccc45)C3)cc2)c1`: the pIC50 was 3.37 in assay [1] and 4.55 in assay [2]. As to `CN(CCc1c[nH]c2ccccc12)C(=O)c1ccc(-c2ccncc2)cc1`, the pIC50 is 4.04 in assay [1] and 4.59 in assay [2].

For the molecule `CN(CCc1c[nH]c2ccccc12)C(=O)c1ccc(-c2ccc(F)cc2)cc1`, the pIC50 is 3.06 in assay [1] and 4.68 in assay [2]. For the molecule `O=C(c1cccc(-c2ccccc2F)c1)N1CCc2c([nH]c3ccccc23)C1`, the results for the pIC50 in assay [1] and in assay [2] were 3.47 and 4.74, respectively.
